Usually pKi stands for the Ki on a negative log10 scale, so that one unit is a factor of ten. The low end stands for a large Ki, the high end for a small Ki. What is called Emax is the size of the effect at its maximum, as opposed to the concentration needed. As a reminder, the pEC50 is −log10 of the EC50, conventionally taken in molar units. Low readings indicate a large EC50, high ones a small EC50.

From ChEMBL document CHEMBL3739358 (J Med Chem, 2015) come the findings set out here.

One series has as its system Rattus norvegicus. The series can be described thus: Reversal of reserpine-induced hypolocomotion in Sprague-Dawley rat at 10 umol/kg, ip administered 18 hrs post reserpine challenge measured for 6 hrs relative to reserpine-treated control. The class given is functional, organism-based. Put shortly: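 Male and female Sprague−Dawley rats (220−225 g) were given reserpine 5.0 mg/kg sc 18 h beforehand and acclimatized in chambers for 1 h. Drug was given at 10 μmol/kg ip, and horizontal activity was recorded by infrared beam breaks for 6 h in 30 min bins. Three rats per group, compared with saline controls by one-way ANOVA with Dunnett's test.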

Another series concerns HEK293. Put plainly: Selectivity ratio of Ki for cloned rat dopamine D2L receptor to Ki for cloned rat dopamine D3 receptor expressed in HEK293 cells. It counts as cell-based. In a few lines:
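Competition with [3H]spiroperidol binding at cloned rat D2L and D3 receptors expressed in HEK-293 cells, giving Ki values; the selectivity ratio is D2L Ki divided by D3 Ki. Means ± SEM of 3−6 experiments, each in triplicate.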

For a further series, the target named is D(2) dopamine receptor (Rattus norvegicus, UniProt P61169). The series can be described thus: Displacement of [3H]Spiroperidol from cloned rat dopamine D2L receptor expressed in HEK293 cells by liquid scintillation counting analysis. It counts as cell-based. Put shortly: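 Competition with [3H]spiroperidol binding at cloned rat D2L and D3 receptors expressed in HEK-293 cells, giving Ki values; the selectivity ratio is D2L Ki divided by D3 Ki.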
D(2) dopamine receptor, sequence (P61169 whole entry): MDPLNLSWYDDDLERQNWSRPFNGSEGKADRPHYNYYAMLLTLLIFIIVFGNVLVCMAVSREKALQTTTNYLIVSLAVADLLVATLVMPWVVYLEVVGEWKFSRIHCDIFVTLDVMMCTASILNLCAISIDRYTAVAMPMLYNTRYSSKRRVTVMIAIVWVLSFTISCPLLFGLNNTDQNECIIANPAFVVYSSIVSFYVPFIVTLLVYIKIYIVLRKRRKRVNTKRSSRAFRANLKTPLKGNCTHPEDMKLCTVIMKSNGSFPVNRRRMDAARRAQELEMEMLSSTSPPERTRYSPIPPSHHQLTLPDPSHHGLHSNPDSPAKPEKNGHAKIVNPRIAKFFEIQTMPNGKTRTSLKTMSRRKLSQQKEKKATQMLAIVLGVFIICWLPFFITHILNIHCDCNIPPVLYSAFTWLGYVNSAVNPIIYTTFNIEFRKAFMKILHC
In general terms: Displacement assays read how much labelled ligand stays bound in the presence of the test substance.

Series [1] concerns the target D(3) dopamine receptor (Rattus norvegicus, UniProt P19020). The series can be described thus: Displacement of [3H]Spiroperidol from cloned rat dopamine D3 receptor expressed in HEK293 cells by liquid scintillation counting analysis. It counts as cell-based.
In series [2] the target is D(2) dopamine receptor (Homo sapiens) (UniProt P14416). The series can be described thus: Antagonist activity against human D2 receptor expressed in CHO cells assessed as inhibition of dopamine-induced [35S]GTPgammaS binding. The class given is functional, cell-based. For orientation: GTPγS is a poorly hydrolysed GTP analogue; its binding reports G protein activation.
D(2) dopamine receptor (Homo sapiens), sequence (P14416 whole entry): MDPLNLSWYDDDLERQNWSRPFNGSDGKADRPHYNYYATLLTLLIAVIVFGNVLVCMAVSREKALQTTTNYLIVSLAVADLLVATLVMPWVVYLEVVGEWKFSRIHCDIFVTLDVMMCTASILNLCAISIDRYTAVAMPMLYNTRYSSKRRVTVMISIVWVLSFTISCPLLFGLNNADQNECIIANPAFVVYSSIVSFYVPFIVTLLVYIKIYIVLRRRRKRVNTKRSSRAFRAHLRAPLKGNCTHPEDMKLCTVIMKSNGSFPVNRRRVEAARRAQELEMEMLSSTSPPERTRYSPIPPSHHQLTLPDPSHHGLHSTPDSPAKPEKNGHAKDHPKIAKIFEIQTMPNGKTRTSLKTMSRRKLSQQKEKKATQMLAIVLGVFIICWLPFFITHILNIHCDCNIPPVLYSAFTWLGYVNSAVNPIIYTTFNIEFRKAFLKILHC

The target is the same in series [3]. Put plainly: Agonist activity at human D2 receptor expressed in CHO cells by [35S]GTPgammaS binding assay relative to dopamine. It counts as functional, cell-based. In a few lines:
(§1)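 Stimulation of [35S]GTPγS binding in CHO cells expressing hD2 or hD3 receptors. EC50 is the concentration giving half-maximal stimulation. […] Mean ± SEM of 3−6 experiments, each in triplicate.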

Series [4] concerns the target T1, D(3) dopamine receptor (Homo sapiens, UniProt P35462). Put plainly: Agonist activity at human D3 receptor expressed in CHO cells by [35S]GTPgammaS binding assay relative to dopamine. It counts as functional, cell-based. In a few lines: as §1
In series [5] the target is D(2) dopamine receptor (Homo sapiens) (UniProt P14416). The conditions noted are these: CHO, 1 uM.
Series [6] has the same target. The conditions noted are these: CHO, 200 nM.
Series [7] in a line: Cytotoxicity against rat PC12 cells at 0.001 to 30 uM by MTT assay relative to control. It counts as cell-based. The conditions noted are these: pc-12, in the assay text read “0.01 to 30 uM” for “0.001 to 30 uM”. Put shortly:
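PC12 cells were grown in RPMI 1640 with 10% heat-inactivated horse serum and 5% FBS at 37 °C, seeded at 17000 cells/well for 24 h, then exposed to 0.01−30 μM compound. Viability was read by MTT (0.5 mg/mL final, 3−4 h), formazan dissolved in methanol:DMSO, A570 with 690 nm background, relative to untreated controls.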
On the technique in general: Tetrazolium assays rely on reduction of a dye to a coloured formazan, in cell work by metabolically active cells.

In another series the test system is PC-12. Put plainly: Neuroprotective activity against 6-OHDA-induced death of rat PC12 cells assessed as cell viability pretreated for 24 hrs measured 24 hrs post 6-OHDA challenge by MTT assay relative to 6-OHDA-treated control. The class given is functional, cell-based. Put shortly: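 PC12 cells were pretreated with compound for 24 h; the medium was then replaced and 75 μM 6-OHDA added for a further 24 h. Controls received 0.01% DMSO. Viability was measured by MTT (0.5 mg/mL final, 3−4 h, A570/690 nm). Mean ± SD of at least three experiments, each in four to six replicates.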

Series [8] in a line: Antioxidant activity assessed as DPPH free radical scavenging activity after 30 mins. The class given is physicochemical. Particulars: 0.5 h.
Series [9] deals with T1, D(3) dopamine receptor. The series can be described thus: Agonist activity at human D3 receptor expressed in CHO cells by [35S]GTPgammaS binding assay. It counts as functional, cell-based.
A short description of series [10]: Neuroprotective activity against 6-OHDA-induced death of rat PC12 cells assessed as cell viability pretreated for 24 hrs at 20 uM measured 24 hrs post 6-OHDA challenge by MTT assay relative to 6-OHDA-treated control. It counts as functional. Particulars: PC-12, read-out: Activity.

pEC50, pKi: −log10 of the molar value. The source made the active and inactive calls. The rule behind the calls is not given here.

D(3) dopamine receptor (Rattus norvegicus, UniProt P19020), sequence (P19020 whole entry): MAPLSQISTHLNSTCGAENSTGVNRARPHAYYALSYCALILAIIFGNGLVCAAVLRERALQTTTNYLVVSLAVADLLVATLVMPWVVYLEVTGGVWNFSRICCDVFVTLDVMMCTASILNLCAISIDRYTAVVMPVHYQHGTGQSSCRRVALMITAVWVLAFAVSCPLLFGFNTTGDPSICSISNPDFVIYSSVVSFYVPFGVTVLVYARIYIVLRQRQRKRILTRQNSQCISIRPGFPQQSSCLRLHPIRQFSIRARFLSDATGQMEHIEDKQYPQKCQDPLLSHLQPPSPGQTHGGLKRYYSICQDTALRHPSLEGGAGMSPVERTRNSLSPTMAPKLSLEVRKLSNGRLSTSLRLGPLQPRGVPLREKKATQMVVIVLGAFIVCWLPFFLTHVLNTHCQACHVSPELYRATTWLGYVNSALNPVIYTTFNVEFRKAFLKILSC
T1 sequence (P35462 whole entry): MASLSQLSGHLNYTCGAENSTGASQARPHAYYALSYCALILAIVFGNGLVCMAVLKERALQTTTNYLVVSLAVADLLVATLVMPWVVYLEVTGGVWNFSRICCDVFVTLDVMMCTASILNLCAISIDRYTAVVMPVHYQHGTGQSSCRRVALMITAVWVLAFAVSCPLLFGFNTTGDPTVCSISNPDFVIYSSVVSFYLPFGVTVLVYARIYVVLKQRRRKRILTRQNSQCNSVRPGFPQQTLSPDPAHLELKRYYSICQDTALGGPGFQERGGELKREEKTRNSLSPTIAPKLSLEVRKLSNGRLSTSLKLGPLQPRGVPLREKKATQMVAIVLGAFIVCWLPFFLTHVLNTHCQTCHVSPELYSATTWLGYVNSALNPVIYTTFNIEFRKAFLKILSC

Take `CCCN(CCC)CCc1cccc2c1CC(=O)N2`: the result with Rattus norvegicus was Active.

For `CCCN(CCN1CCN(Cc2c[nH]c3ccc(Br)cc23)CC1)C1CCc2nc(N)sc2C1` (racemic), the Ratio Ki with HEK293 turned out to be 29. Also, the pKi on D(2) dopamine receptor is 6.42; at D(3) dopamine receptor [1] it was 7.89.

As to `CCCN(CCN1CCN(Cc2c[nH]c3ccc(F)cc23)CC1)C1CCc2nc(N)sc2C1` (racemic), the Ratio Ki in the series on HEK293 was found to be 71. In addition, the pKi at D(2) dopamine receptor is 6.07; at D(3) dopamine receptor [1], 7.92.

Regarding `CCCN1CCC[C@@H](c2cccc(O)c2)C1`, the Ke was found to be 372 nM in series [2], 383 nM in series [5] and 362 nM in series [6]. The Emax stood at 19.8% in [3] and 52% at D(3) dopamine receptor [4].

For the compound `CCCN(CCN1CCN(c2cc(F)c3[nH]ccc3c2)CC1)[C@H]1CCc2nc(N)sc2C1`, the Ratio Ki in the series with HEK293 amounted to 43. The pKi at D(2) dopamine receptor was 6.81; at D(3) dopamine receptor [1], 8.44.

On to `CCCN(CCN1CCN(Cc2c[nH]c3cccc(OC)c23)CC1)C1CCc2nc(N)sc2C1` (racemic), for which the Ratio Ki with HEK293 stood at 75. Further, the pKi is 5.73 at D(2) dopamine receptor and 7.60 at D(3) dopamine receptor [1].

`CCCN[C@H]1CCc2nc(N)sc2C1`: the outcome with Rattus norvegicus was Active.

As for `CCCN(CCN1CCN(Cc2c[nH]c3ccc(OC)cc23)CC1)C1CCc2nc(N)sc2C1` (racemic), the Ratio Ki with HEK293 amounted to 101. Moreover, the results for the pKi at D(2) dopamine receptor and on D(3) dopamine receptor [1] were 5.79 and 7.80, respectively.

Turning to `CCCN(CCN1CCN(Cc2c[nH]c3cccc(Cl)c23)CC1)C1CCc2nc(N)sc2C1` (racemic), in the series with HEK293, the Ratio Ki came out at 84. Further, the pKi at D(2) dopamine receptor is 5.93; at D(3) dopamine receptor [1], 7.86.

For the compound `CCCN(CCN1CCN(c2ccc3cc[nH]c3c2Cl)CC1)[C@H]1CCc2nc(N)sc2C1.O=C(O)C(F)(F)F`, the Activity result in series [7] is “Non-toxic”; in the series with PC-12, “Dose-dependent effect”; in series [8] it was “Dose-dependent effect”. The Emax in series [3] came to 101%; at D(3) dopamine receptor [4], 113%. Also, the pKi at D(2) dopamine receptor is 7.79; on D(3) dopamine receptor [1], 8.94. The compound also had a negative-log EC50 (pEC50) on D(3) dopamine receptor [9] of 8.85. Also, in the series on Rattus norvegicus, the result was Active. In addition, the viability at 20 µM in series [10] came out at 30%.

On to `CCCN(CCN1CCN(Cc2c[nH]c3cccc(F)c23)CC1)C1CCc2nc(N)sc2C1` (racemic), for which, in the series on HEK293, the Ratio Ki came to 112. The pKi is 6.00 on D(2) dopamine receptor and 8.05 on D(3) dopamine receptor [1].

Take `CCCN(CCN1CCN(c2c(Cl)ccc3[nH]ccc23)CC1)[C@H]1CCc2nc(N)sc2C1`: the Emax was found to be 87.6% in series [3] and 104% on D(3) dopamine receptor [4]. In addition, the pKi on D(2) dopamine receptor is 7.13; at D(3) dopamine receptor [1], 9.06. At D(3) dopamine receptor [9], this compound had a pEC50 of 8.41.
